ChEMBL document CHEMBL5724801, “EUbOPEN Chemogenomics Library - Multiplex” (2024)
Several values for one entry are separate records, joined by “and”; a condition that tells them apart may be missing. Equal values may be shown once.

Test system: U2OS
Assay: Multiplex assay against U2OS
Type: toxicity, cell-based
Conditions: human
Summary of the method: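 Four dyes were applied at seeding to live cells: Hoechst33342, BioTracker Green Microtubule Cytoskeleton Dye, MitoTracker Red and Annexin V Alexa Fluor 680. Imaging after compound addition used a CQ1 microscope at 37°C and 5% CO2. CellPathfinder machine-learning gating then sorted cells into Hoechst high-intensity objects or normal cells, normal cells into healthy, pyknosed or fragmented nuclei, and pyknosed cells into mitotic or apoptotic, with tubulin, mitochondrial-mass and membrane-permeability phenotypes given as per cents of healthy-nucleus cells.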

[1] = 12 h, 1 µM, compound concentration 1 uM
[2] = 12 h, 10 µM, compound concentration 10 uM
[3] = 24 h, 1 µM, compound concentration 1 uM
[4] = 24 h, 10 µM, compound concentration 10 uM
[5] = 48 h, 1 µM, compound concentration 1 uM
[6] = 48 h, 10 µM, compound concentration 10 uM

Structure (SMILES): CC(C)(C)c1ccc(CSc2cnn(C(C)(C)C)c(=O)c2Cl)cc1 [PYRIDABEN]
- Population Apoptotic (%) [1]: 79% and 63%
- Population Fragmented Nuclei (%) [1]: 28% and 11%
- Population Healthy Nuclei (%) [1]: 61% and 81%
- Population Hoechst High Intensity Objects (%) [1]: 3% and 0%
- Population Membrane Permeable-Phenotype (%) [1]: 3% and 4%
- Population Mitochondria Different-Phenotype (%) [1]: 1%
- Population Mitotic Cells (%) [1]: 20% and 36%
- Population Normal (%) [1]: 97% and 99%
- Population Pyknosed Nuclei (%) [1]: 9% and 7%
- Population Tubulin-Different-Phenotype (%) [1]: 2% and 3%
- Total Cell Count [1]: 267 and 152
- Population Apoptotic (%) [2]: 83% and 87%
- Population Fragmented Nuclei (%) [2]: 28% and 15%
- Population Healthy Nuclei (%) [2]: 57% and 73%
- Population Hoechst High Intensity Objects (%) [2]: 1% and 0%
- Population Membrane Permeable-Phenotype (%) [2]: 5%
- Population Mitochondria Different-Phenotype (%) [2]: 5% and 2%
- Population Mitotic Cells (%) [2]: 16% and 12%
- Population Normal (%) [2]: 98% and 100%
- Population Pyknosed Nuclei (%) [2]: 14% and 11%
- Population Tubulin-Different-Phenotype (%) [2]: 3% and 2%
- Total Cell Count [2]: 209 and 141
- Population Apoptotic (%) [3]: 83% and 100%
- Population Fragmented Nuclei (%) [3]: 28% and 19%
- Population Healthy Nuclei (%) [3]: 58% and 75%
- Population Hoechst High Intensity Objects (%) [3]: 1% and 2%
- Population Membrane Permeable-Phenotype (%) [3]: 4% and 3%
- Population Mitochondria Different-Phenotype (%) [3]: 1%
- Population Mitotic Cells (%) [3]: 16% and 0%
- Population Normal (%) [3]: 98% and 97%
- Population Pyknosed Nuclei (%) [3]: 13% and 5%
- Population Tubulin-Different-Phenotype (%) [3]: 1%
- Total Cell Count [3]: 286 and 186
- Population Apoptotic (%) [4]: 80%
- Population Fragmented Nuclei (%) [4]: 22% and 19%
- Population Healthy Nuclei (%) [4]: 61% and 68%
- Population Hoechst High Intensity Objects (%) [4]: 2% and 1%
- Population Membrane Permeable-Phenotype (%) [4]: 8% and 6%
- Population Mitochondria Different-Phenotype (%) [4]: 3% and 1%
- Population Mitotic Cells (%) [4]: 19% and 20%
- Population Normal (%) [4]: 97% and 98%
- Population Pyknosed Nuclei (%) [4]: 15% and 12%
- Population Tubulin-Different-Phenotype (%) [4]: 6% and 2%
- Total Cell Count [4]: 234 and 167
- Population Apoptotic (%) [5]: 76% and 84%
- Population Fragmented Nuclei (%) [5]: 26% and 19%
- Population Healthy Nuclei (%) [5]: 63% and 70%
- Population Hoechst High Intensity Objects (%) [5]: 3% and 6%
- Population Membrane Permeable-Phenotype (%) [5]: 6% and 5%
- Population Mitochondria Different-Phenotype (%) [5]: 3%
- Population Mitotic Cells (%) [5]: 23% and 15%
- Population Normal (%) [5]: 96% and 93%
- Population Pyknosed Nuclei (%) [5]: 9%
- Population Tubulin-Different-Phenotype (%) [5]: 3% and 2%
- Total Cell Count [5]: 361 and 212
- Population Apoptotic (%) [6]: 90% and 95%
- Population Fragmented Nuclei (%) [6]: 20% and 16%
- Population Healthy Nuclei (%) [6]: 64% and 70%
- Population Hoechst High Intensity Objects (%) [6]: 4% and 3%
- Population Membrane Permeable-Phenotype (%) [6]: 9% and 5%
- Population Mitochondria Different-Phenotype (%) [6]: 4% and 6%
- Population Mitotic Cells (%) [6]: 10% and 4%
- Population Normal (%) [6]: 95% and 96%
- Population Pyknosed Nuclei (%) [6]: 14% and 13%
- Population Tubulin-Different-Phenotype (%) [6]: 6% and 4%
- Total Cell Count [6]: 280 and 191

Structure (SMILES): O=C(Nc1ccccc1Br)N[C@@H]1CCN(c2ccc(C(F)(F)F)cn2)C1 [SB-705498]
- Population Apoptotic (%) [1]: 38.89% and 33.33%
- Population Fragmented Nuclei (%) [1]: 1.94% and 6.43%
- Population Healthy Nuclei (%) [1]: 84.95% and 83.04%
- Population Hoechst High Intensity Objects (%) [1]: 0%
- Population Membrane Permeable-Phenotype (%) [1]: 1.14% and 2.82%
- Population Mitochondria Different-Phenotype (%) [1]: 0% and 3.52%
- Population Mitotic Cells (%) [1]: 61.11% and 66.67%
- Population Normal (%) [1]: 100%
- Population Pyknosed Nuclei (%) [1]: 13.11% and 10.53%
- Population Tubulin-Different-Phenotype (%) [1]: 0.86% and 0%
- Total Cell Count [1]: 412 and 171
- Population Apoptotic (%) [2]: 43.24% and 36.84%
- Population Fragmented Nuclei (%) [2]: 0.5% and 3.7%
- Population Healthy Nuclei (%) [2]: 90.35% and 82.22%
- Population Hoechst High Intensity Objects (%) [2]: 0%
- Population Membrane Permeable-Phenotype (%) [2]: 0.55% and 5.41%
- Population Mitochondria Different-Phenotype (%) [2]: 0% and 21.62%
- Population Mitotic Cells (%) [2]: 56.76% and 63.16%
- Population Normal (%) [2]: 100%
- Population Pyknosed Nuclei (%) [2]: 9.16% and 14.07%
- Population Tubulin-Different-Phenotype (%) [2]: 1.64% and 3.6%
- Total Cell Count [2]: 404 and 135
- Population Apoptotic (%) [3]: 45.28% and 27.59%
- Population Fragmented Nuclei (%) [3]: 2.03% and 4.69%
- Population Healthy Nuclei (%) [3]: 88.17% and 81.69%
- Population Hoechst High Intensity Objects (%) [3]: 0.18% and 0%
- Population Membrane Permeable-Phenotype (%) [3]: 0.21% and 2.87%
- Population Mitochondria Different-Phenotype (%) [3]: 0% and 10.34%
- Population Mitotic Cells (%) [3]: 54.72% and 72.41%
- Population Normal (%) [3]: 99.82% and 100%
- Population Pyknosed Nuclei (%) [3]: 9.8% and 13.62%
- Population Tubulin-Different-Phenotype (%) [3]: 0.84% and 0%
- Total Cell Count [3]: 542 and 213
- Population Apoptotic (%) [4]: 39.24% and 21.05%
- Population Fragmented Nuclei (%) [4]: 0.86% and 1.8%
- Population Healthy Nuclei (%) [4]: 85.49% and 86.83%
- Population Hoechst High Intensity Objects (%) [4]: 0%
- Population Membrane Permeable-Phenotype (%) [4]: 1.82% and 4.14%
- Population Mitotic Cells (%) [4]: 60.76% and 78.95%
- Population Normal (%) [4]: 100%
- Population Pyknosed Nuclei (%) [4]: 13.64% and 11.38%
- Population Tubulin-Different-Phenotype (%) [4]: 2.83% and 1.38%
- Population Apoptotic (%) [5]: 41.75% and 51.28%
- Population Fragmented Nuclei (%) [5]: 3.31% and 2.67%
- Population Healthy Nuclei (%) [5]: 86.67% and 86.93%
- Population Hoechst High Intensity Objects (%) [5]: 0%
- Population Membrane Permeable-Phenotype (%) [5]: 0.9% and 2.76%
- Population Mitochondria Different-Phenotype (%) [5]: 0% and 4.29%
- Population Mitotic Cells (%) [5]: 58.25% and 48.72%
- Population Normal (%) [5]: 100%
- Population Pyknosed Nuclei (%) [5]: 10.02% and 10.4%
- Population Tubulin-Different-Phenotype (%) [5]: 0.9% and 0.92%
- Total Cell Count [5]: 1028 and 375
- Population Apoptotic (%) [6]: 52.22% and 32.26%
- Population Fragmented Nuclei (%) [6]: 1.85% and 1.83%
- Population Healthy Nuclei (%) [6]: 89.37% and 86.81%
- Population Hoechst High Intensity Objects (%) [6]: 0.1% and 0%
- Population Membrane Permeable-Phenotype (%) [6]: 1.09% and 4.64%
- Population Mitochondria Different-Phenotype (%) [6]: 0.22% and 8.02%
- Population Mitotic Cells (%) [6]: 47.78% and 67.74%
- Population Normal (%) [6]: 99.9% and 100%
- Population Pyknosed Nuclei (%) [6]: 8.78% and 11.36%
- Population Tubulin-Different-Phenotype (%) [6]: 2.07% and 1.27%

Structure (SMILES): Cl.Clc1ccc2nsnc2c1NC1=NCCN1 [TIZANIDINE HYDROCHLORIDE]
- Population Apoptotic (%) [1]: 82% and 85%
- Population Fragmented Nuclei (%) [1]: 20% and 10%
- Population Healthy Nuclei (%) [1]: 73% and 78%
- Population Hoechst High Intensity Objects (%) [1]: 2% and 1%
- Population Membrane Permeable-Phenotype (%) [1]: 6% and 3%
- Population Mitochondria Different-Phenotype (%) [1]: 1% and 2%
- Population Mitotic Cells (%) [1]: 17% and 14%
- Population Normal (%) [1]: 97% and 98%
- Population Pyknosed Nuclei (%) [1]: 5% and 10%
- Population Tubulin-Different-Phenotype (%) [1]: 2% and 3%
- Total Cell Count [1]: 306 and 140
- Population Apoptotic (%) [2]: 77% and 90%
- Population Fragmented Nuclei (%) [2]: 31% and 22%
- Population Healthy Nuclei (%) [2]: 61% and 66%
- Population Hoechst High Intensity Objects (%) [2]: 2%
- Population Membrane Permeable-Phenotype (%) [2]: 7% and 14%
- Population Mitochondria Different-Phenotype (%) [2]: 2% and 7%
- Population Mitotic Cells (%) [2]: 22% and 10%
- Population Normal (%) [2]: 97%
- Population Pyknosed Nuclei (%) [2]: 6% and 10%
- Total Cell Count [2]: 280 and 98
- Population Apoptotic (%) [3]: 90% and 89%
- Population Fragmented Nuclei (%) [3]: 19% and 15%
- Population Healthy Nuclei (%) [3]: 72% and 73%
- Population Hoechst High Intensity Objects (%) [3]: 0% and 4%
- Population Membrane Permeable-Phenotype (%) [3]: 4% and 7%
- Population Mitochondria Different-Phenotype (%) [3]: 2% and 4%
- Population Mitotic Cells (%) [3]: 9% and 10%
- Population Normal (%) [3]: 99% and 95%
- Population Pyknosed Nuclei (%) [3]: 8% and 11%
- Population Tubulin-Different-Phenotype (%) [3]: 5% and 6%
- Total Cell Count [3]: 381 and 172
- Population Apoptotic (%) [4]: 65% and 86%
- Population Fragmented Nuclei (%) [4]: 29% and 25%
- Population Healthy Nuclei (%) [4]: 62% and 61%
- Population Hoechst High Intensity Objects (%) [4]: 2%
- Population Membrane Permeable-Phenotype (%) [4]: 4% and 12%
- Population Mitochondria Different-Phenotype (%) [4]: 1% and 7%
- Population Mitotic Cells (%) [4]: 34% and 13%
- Population Normal (%) [4]: 97%
- Population Pyknosed Nuclei (%) [4]: 8% and 13%
- Population Tubulin-Different-Phenotype (%) [4]: 1% and 11%
- Total Cell Count [4]: 327 and 118
- Population Apoptotic (%) [5]: 86% and 90%
- Population Fragmented Nuclei (%) [5]: 11% and 17%
- Population Healthy Nuclei (%) [5]: 80% and 74%
- Population Hoechst High Intensity Objects (%) [5]: 1% and 3%
- Population Membrane Permeable-Phenotype (%) [5]: 2% and 5%
- Population Mitochondria Different-Phenotype (%) [5]: 1% and 2%
- Population Mitotic Cells (%) [5]: 13% and 9%
- Population Normal (%) [5]: 98% and 96%
- Population Pyknosed Nuclei (%) [5]: 7% and 8%
- Population Tubulin-Different-Phenotype (%) [5]: 2% and 3%
- Total Cell Count [5]: 512 and 260
- Population Apoptotic (%) [6]: 93% and 76%
- Population Fragmented Nuclei (%) [6]: 18% and 22%
- Population Healthy Nuclei (%) [6]: 75% and 65%
- Population Hoechst High Intensity Objects (%) [6]: 2% and 4%
- Population Membrane Permeable-Phenotype (%) [6]: 5% and 15%
- Population Mitochondria Different-Phenotype (%) [6]: 1% and 5%
- Population Normal (%) [6]: 97% and 95%
- Population Pyknosed Nuclei (%) [6]: 6% and 11%
- Population Tubulin-Different-Phenotype (%) [6]: 3% and 7%
